An excerpt weighted towards active compounds, which were near 3.8% of everything screened.
KCNQ1 pot: potentiates or activates the human KCNQ1 potassium channel | P51787 | CHO-K1 KCNQ1, thallium flux FluxOR fluorescence; hits give high values | B-score at 10 µM | 310,000 tested, 0.35% active;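 active = fluorescence ratio B-score, a plate-corrected score, at least three library SD, with initial intensity B-score within 5 SD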
Target sequence (P51787 whole entry, looked up): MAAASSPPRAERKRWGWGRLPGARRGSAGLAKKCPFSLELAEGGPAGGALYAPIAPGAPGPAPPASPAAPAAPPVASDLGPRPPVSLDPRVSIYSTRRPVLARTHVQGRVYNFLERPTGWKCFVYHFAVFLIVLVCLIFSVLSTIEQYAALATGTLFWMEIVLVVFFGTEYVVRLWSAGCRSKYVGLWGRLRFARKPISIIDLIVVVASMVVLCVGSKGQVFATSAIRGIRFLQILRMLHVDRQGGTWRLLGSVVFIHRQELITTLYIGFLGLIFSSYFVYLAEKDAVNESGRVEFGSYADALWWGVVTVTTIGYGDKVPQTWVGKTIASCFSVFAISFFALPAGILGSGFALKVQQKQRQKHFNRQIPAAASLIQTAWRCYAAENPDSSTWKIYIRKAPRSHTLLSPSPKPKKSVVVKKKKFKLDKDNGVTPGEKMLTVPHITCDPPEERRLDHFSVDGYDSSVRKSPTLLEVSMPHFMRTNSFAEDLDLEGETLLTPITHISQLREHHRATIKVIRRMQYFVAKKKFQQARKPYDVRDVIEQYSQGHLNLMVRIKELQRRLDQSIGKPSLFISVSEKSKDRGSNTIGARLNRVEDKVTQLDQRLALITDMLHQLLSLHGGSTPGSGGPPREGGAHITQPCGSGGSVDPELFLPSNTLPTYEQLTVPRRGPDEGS
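Schedule – 37 °C overnight plating, 90-min dark dye load, 20-min compound pretreatment · System – stable KCNQ1 CHO-K1 line · Probe or stimulus – thallium- and potassium-containing depolarizing buffer · Measured by – kinetic FluxOR fluorescence, 10 s baseline plus 110 s post-stimulus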
Kir21 inh: Kir2.1 (mouse) channel inhibition; 310,000 tested, 0.85% active; P35561; B-score at 10 µM; HEK293-Kir2.1, FluxOR thallium flux fluorescence; hits give low values; AID 1672;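 active = fluorescence ratio B-score at or below minus 3 SD of library scores, with starting-brightness B-score within 2 SD, cut at about -4.2 in these data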;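 also: channel flux triggered by added potassium and thallium sulfate stimulus; B-score of peak minus minimum fluorescence over baseline after thallium stimulus; more negative B-score means stronger Kir2.1 block with less thallium influx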
KCNQ1 block: inhibitors of human KCNQ1 potassium channel | CHO-K1 KCNQ1, FluxOR thallium flux fluorescence; hits give high values | B-score at 10 µM | 310,000 tested, 1.3% active;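 active = compounds whose thallium flux B-score, printed positive for inhibition, exceeds three library SD while starting fluorescence stays within three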;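 also: channel opened by potassium depolarization with thallium stimulus after 20 min compound exposure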
KCNK3 inh: human KCNK3 channel inhibition, primary screen; AID 602410; O14649; B-score at 10 µM; 340,000 tested, 0.84% active; CHO-KCNK3 thallium flux, FluxOR fluorescence; hits give low values;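 active = B-score under library mean minus 4 SD, starting fluorescence ratio at most library mean plus 5 SD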;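 also: more negative B-score means stronger inhibition of thallium flux through KCNK3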
hERG protect: hERG (human) protection from proarrhythmic block; activation (rescue from dofetilide block), less the hit threshold, % at 10 µM; 310,000 tested, 0.51% active; Q12809; CHO-hERG, FluxOR thallium flux, dofetilide IC70 present; AID 1511;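 active = activation above the mean of controls blocked by dofetilide plus 5 SD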;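 also: thallium influx through hERG after potassium depolarization seen as dye fluorescence rise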
KCNK9 block: human KCNK9 channel inhibition; AID 488922; HEK293 KCNK9, FluxOR thallium flux fluorescence; hits give low values; B-score at 10 µM; Q9NPC2; 310,000 tested, 1.2% active;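 active = ratio B-score over 3 SD below the library mean, with starting fluorescence within 5 SD of its mean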;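 also: negative B-score means less thallium flux so channel inhibition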
KCNQ1 block val: human KCNQ1 channel inhibition, validation assay; shares compounds with KCNQ1 block; KCNQ1 cell line, FluxOR thallium flux fluorescence; inhibition, % at 10 µM; 1,600 tested, 93% active; AID 588353;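 active = primary screen active, with duplicate mean exceeding buffer control mean plus 3 SD of buffer wells, cut at about 28% in these data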
CHO Tl flux: KCNQ1 inhibitor counter-screen hit in parental CHO cells; shares compounds with KCNQ1 block; parental CHO-K1, FluxOR thallium flux fluorescence ratio; hits give low values; zero means no signal rise above baseline; fluorescence ratio (Tl flux) at 10 µM; 1,600 tested, 21% active; AID 588366;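 active = mean of duplicate thallium-flux fluorescence ratios in parental host cells more than 5 SD below the buffer control mean, cut at about 0.38 in these data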;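 also: ratio is peak minus minimum fluorescence divided by baseline fluorescence; actives read low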
KCNQ1 APC inh: human KCNQ1 inhibition validated by electrophysiology | shares compounds with KCNQ1 block | KCNQ1-CHO cells, automated patch clamp current | calls only at 10 µM | 490 tested, 20% active | AID 624120;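 active = KCNQ1 current drop exceeding 3 SD of negative control wells, seen in both duplicate runs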;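 also: steady state current during a 2 s step from -80 to +40 mV; negative values mean current inhibition and positive values mean potentiation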
KCNQ2 spec: KCNQ1 inhibitor that also blocks rat KCNQ2 channel; KCNQ2 cells, FluxOR thallium flux fluorescence; 1,600 tested, 71% active; shares compounds with KCNQ1 block; inhibition, % at 10 µM; AID 651746;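 active = mean percent inhibition of the KCNQ2 thallium signal more than 5 SD above the buffer-only control wells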;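 also: KCNQ2 expressed in CHO cells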
KCNQ1 KCNE1 spec: human KCNQ1/KCNE1 inhibition in KCNQ1 specificity screen. shares compounds with KCNQ1 block. 1,600 tested, 77% active. inhibition, % at 10 µM. KCNQ1/KCNE1 cells, FluxOR thallium flux fluorescence;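 active = mean percent inhibition of duplicate wells above the buffer-only control mean plus 3 SD of those controls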
Each line names hits and unclear results; the compound was inactive in the other large screens (follow-up assays come after a bar, where shown).

COc1cccc(-c2cc3nc(-c4ccccc4)cc(N4CCCC(O)C4)n3n2)c1 (stereo not drawn)	KCNQ1 block 9 | KCNQ1 block val 85 | CHO Tl flux inactive | KCNQ2 spec 134% | KCNQ1 KCNE1 spec 182%
COc1cccc(N=c2oc3cc(O)ccc3cc2C(=O)NCC2CCCO2)c1 (stereo not drawn)	none
Cc1cccc(-c2noc(CN(C(=O)c3ccc4c(c3)OCO4)C(C)C)n2)c1	none
CCCCCc1cc(O)c2c(C)cc(=O)oc2c1	none
CCOC(=O)C1CCCN(C(=O)COc2ccc(N(C)S(=O)(=O)c3ccc(F)cc3)cc2)C1 (stereo not drawn)	none
Cc1c([N+](=O)[O-])cc(C(=O)Nc2ccc(NC(=O)c3ccco3)cc2)cc1[N+](=O)[O-]	none
O=C(CC1C(=O)N(c2ccccc2)C(=S)N1c1ccccc1)c1ccc(Br)cc1 (stereo not drawn)	KCNQ1 block 6 | KCNQ1 block val 65.0 | CHO Tl flux inactive | KCNQ2 spec 97.0% | KCNQ1 KCNE1 spec 68.5%
Cc1cc(C2(c3ccc(O)c(C)c3)C(=O)Nc3ccccc32)ccc1O	KCNQ1 block 7 | KCNQ1 block val inactive | CHO Tl flux inactive | KCNQ2 spec inactive | KCNQ1 KCNE1 spec inactive
COc1ccc(NS(=O)(=O)c2ccc(-c3cnc(C4CC4)o3)cc2)cc1OC	KCNQ1 block 8 | KCNQ1 block val 86 | CHO Tl flux inactive | KCNQ2 spec 83% | KCNQ1 KCNE1 spec inactive
CC(C)(C)c1csc(NC(=O)c2ccccc2O)n1	KCNQ1 block 9 | KCNQ1 block val 65 | CHO Tl flux inactive | KCNQ2 spec inactive | KCNQ1 KCNE1 spec inactive
Cc1ccc(C)c(S(=O)(=O)N2CCN(C(=O)c3cc(-c4cccs4)nn3-c3ccccc3)CC2)c1	KCNQ1 block 9 | KCNQ1 block val inactive | CHO Tl flux inactive | KCNQ2 spec 79% | KCNQ1 KCNE1 spec 46%
O=C(O)c1ccc(OCCN2CCCC2=O)cc1	none
O=c1oc2c(-c3cccc(F)c3)cc(O)cc2s1	KCNQ1 block 11 | KCNQ1 block val 74 | CHO Tl flux inactive | KCNQ2 spec inactive | KCNQ1 KCNE1 spec 64%
O=C(Nc1ccc(F)cc1)C(NC1CCCCC1)c1ccccc1 (stereo not drawn)	KCNQ1 block 7 | KCNQ1 block val 76.0 | CHO Tl flux inactive | KCNQ2 spec 65.0% | KCNQ1 KCNE1 spec 105.0%
O=C(NCc1ccco1)c1ccccc1Nc1ccc(F)cc1	KCNQ1 block 7 | KCNQ1 block val 105 | CHO Tl flux inactive | KCNQ1 APC inh active | KCNQ2 spec 63% | KCNQ1 KCNE1 spec 91%
COC(=O)[C@]1(C)N[C@H](CN(C)C(=O)C2CCCCC2)[C@@H]2C(=O)N(Cc3ccccc3)C(=O)[C@@H]21	none (no result: KCNQ1 pot, Kir21 inh, KCNQ1 block, hERG protect, KCNK9 block)
COc1cc(NC(=O)CSc2nnc3ccc(-c4cccnc4)nn23)cc(OC)c1	none
COc1cccc(C2CC(c3cccs3)=NN2C(=O)CSc2nc3c(cnn3-c3ccc(F)cc3)c(=O)[nH]2)c1OC (stereo not drawn)	KCNQ1 block 15 | KCNQ1 block val 116 | CHO Tl flux inactive | KCNQ1 APC inh inactive | KCNQ2 spec 71% | KCNQ1 KCNE1 spec 85%
